From ChEMBL document CHEMBL4627246, “Pyroglutamide-Based P2X7 Receptor Antagonists Targeting Inflammatory Bowel Disease” (J Med Chem, 2020) come the findings set out here.

Activity calls are given as the source filed them. No rule for the calls is given here.

Broadly, the inhibition is the relative decrease from the control value, in per cent.

The target in this test is T1, P2X purinoceptor 7 (Homo sapiens) (UniProt Q99572).
T1 sequence (whole entry): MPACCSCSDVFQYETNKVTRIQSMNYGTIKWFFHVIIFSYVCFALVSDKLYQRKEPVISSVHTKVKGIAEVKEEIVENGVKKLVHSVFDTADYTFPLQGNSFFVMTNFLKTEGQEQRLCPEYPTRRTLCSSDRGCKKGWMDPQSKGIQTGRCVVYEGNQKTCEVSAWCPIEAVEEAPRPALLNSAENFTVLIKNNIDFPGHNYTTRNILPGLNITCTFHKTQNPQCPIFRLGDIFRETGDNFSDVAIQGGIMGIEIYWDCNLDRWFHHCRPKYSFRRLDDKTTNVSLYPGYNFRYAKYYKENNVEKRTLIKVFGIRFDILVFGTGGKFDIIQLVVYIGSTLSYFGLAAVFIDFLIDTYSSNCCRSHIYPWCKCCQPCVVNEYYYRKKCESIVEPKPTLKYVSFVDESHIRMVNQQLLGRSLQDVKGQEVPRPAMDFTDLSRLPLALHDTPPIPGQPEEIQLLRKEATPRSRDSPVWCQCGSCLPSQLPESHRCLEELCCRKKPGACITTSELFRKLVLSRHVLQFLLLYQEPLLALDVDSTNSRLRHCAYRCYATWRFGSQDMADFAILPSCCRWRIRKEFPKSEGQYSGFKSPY
Kind of test: Inhibition of human P2X7 expressed in human HEK293 cells assessed as reduction in BzATP-stimulated TO-PRO-3 incorporation at 10 uM preincubated with compound and TO-PRO-3 for 15 mins prior to BzATP addition and measured after 1 hr by Fluo-3AM dye based flow cytometry relative to control. The test is classed as cell-based. In a few lines:
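HEK-293 cells overexpressing human P2RX7 loaded with Fluo-3 AM, then incubated with TO-PRO-3 (large pore uptake) and propidium iodide (viability) plus compound (10⁻⁵ M single point) for 15 min before BzATP 100 µM. After 1 h, flow cytometry; percentage of Fluo-3/TO-PRO-3 double-positive cells calculated. Mean of n ≥ 2 with positive control.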
Background: In flow cytometry, cells or beads pass a laser one at a time.
`Cc1ccc(NC(=O)[C@@H]2CCC(=O)N2)cc1`: the inhibition entry is “inactive”.

`CN(C)C(=O)[C@@H]1CCC(=O)N1c1ccccc1`: the inhibition was 0%.

On to `COC(=O)[C@@H]1CCC(=O)N1Cc1ccccc1Cl`, for which the inhibition result is “inactive”.

`COc1cc(NC(=O)[C@@H]2CCC(=O)N2)cc(OC)c1OC`: the inhibition result is “inactive”.

For the compound `O=C1CC[C@@H](C(=O)NC2CCCCC2)N1`, the inhibition result was “inactive”.

As to `O=C1CC[C@@H](C(=O)NCCc2ccccc2)N1`, the inhibition entry was “inactive”.

As for `O=C(NCc1ccccc1Cl)[C@@H]1CCC(=O)N1Cc1ccc(Cl)cc1Cl`, the inhibition turned out to be 0%.

`COC(=O)[C@@H]1CCC(=O)N1c1ccc(Cl)cc1Cl`: the inhibition entry is “inactive”.

`C[C@H](NC(=O)[C@@H]1C/C(=C\N(C)C)C(=O)N1)c1ccccc1`: the inhibition is 0%.

For `COC(=O)C1C/C(=C\N(C)C)C(=O)N1C(=O)OC` (stereo unspecified), the inhibition entry is “inactive”.

Take `O=C(NCc1ccco1)[C@@H]1CCC(=O)N1Cc1ccc(Cl)cc1Cl`: the inhibition is 0%.

Consider `COc1ccccc1CNC(=O)[C@@H]1CCC(=O)N1`, for which the inhibition result is “inactive”.

As to `C[C@H](NC(=O)[C@@H]1CCC(=O)N1)c1ccccc1`, the inhibition entry is “inactive”.

Turning to `COC(=O)[C@@H]1CCC(=O)N1Cc1ccc(Cl)cc1Cl`, the inhibition result is “inactive”.

For `O=C1CC[C@@H](C(=O)NCc2ccccc2)N1`, the inhibition entry is “inactive”.

For the compound `COC(=O)[C@@H]1CCC(=O)N1`, the inhibition result was “inactive”.

In the case of `O=C(NCCc1ccccc1)[C@@H]1CCC(=O)N1Cc1ccc([N+](=O)[O-])cc1`, the inhibition was determined as 0%.

Take `COc1ccc(NC(=O)[C@@H]2CCC(=O)N2)cc1F`: the inhibition result was “inactive”.

With `O=C(NCc1ccc(Cl)cc1Cl)[C@@H]1CCC(=O)N1Cc1ccc(Cl)cc1Cl`, the inhibition was 0%.

`C[C@@H](NC(=O)[C@@H]1C/C(=C\N(C)C)C(=O)N1)c1ccccc1`: the inhibition amounted to 0%.

Regarding `COC(=O)[C@@H]1CCC(=O)N1C(c1ccc(Cl)cc1)c1ccc(Cl)cc1`, the inhibition entry is “inactive”.

In the case of `CN(C)/C=C1\C[C@H]2C(=O)N(CCc3ccccc3)C(N(C)C)N2C1=O` (stereo partly specified), the inhibition came out at 0%.

On to `COC(=O)[C@@H]1CCC(=O)N1c1ccc(OC)cc1`, for which the inhibition entry is “inactive”.

For `C[C@@H](NC(=O)[C@@H]1CCC(=O)N1)c1ccccc1`, the inhibition entry is “inactive”.

For `COC(=O)[C@@H]1COC(=O)N1`, the inhibition entry was “inactive”.

As to `COC(=O)[C@@H]1CCC(=O)N1c1cc(Cl)cc(Cl)c1`, the inhibition result is “inactive”.

With `O=C1CC[C@@H](C(=O)NCc2ccc(Cl)cc2Cl)N1`, the inhibition result is “inactive”.

Regarding `O=C(NCc1ccc(Cl)cc1Cl)[C@@H]1CCC(=O)N1c1cccc(C(F)(F)F)c1`, the inhibition is 0%.

On to `O=C1CC[C@@H](C(=O)NCCc2ccc(Cl)cc2Cl)N1`, for which the inhibition result is “inactive”.

As to `O=C(NCc1ccc(Cl)cc1Cl)[C@@H]1CCC(=O)N1Cc1ccccc1Cl`, the inhibition was 85%.

Consider `O=C(NCc1ccc(Cl)cc1Cl)C1CC(=O)N(c2cccs2)C1` (stereo unspecified), for which the inhibition turned out to be 92%.

For `O=C1CCCC(C(=O)O)N1` (stereo unspecified), the inhibition was 0%.

Regarding `COC(=O)[C@@H]1CCC(=O)N1Cc1ccc(Cl)cc1`, the inhibition result was “inactive”.

For `Cc1ccc(CN2C(=O)CC[C@H]2C(=O)NCCc2ccccc2)cc1`, the inhibition was found to be 0%.

For the compound `COc1ccc(NC(=O)[C@@H]2CCC(=O)N2)c(OC)c1`, the inhibition result was “inactive”.

Consider `COC(=O)C1CNC(=O)C1` (stereo unspecified), for which the inhibition entry is “inactive”.

For `O=C(NCc1ccc(Cl)cc1Cl)[C@@H]1CCC(=O)N1c1ccccc1Cl`, the inhibition worked out at 0%.

For `O=C1CC[C@@H](C(=O)NCc2cc(C(F)(F)F)ccc2Cl)N1`, the inhibition result is “inactive”.

Consider `O=C1CC[C@@H](C(=O)NCc2ccccc2Cl)N1`, for which the inhibition result is “inactive”.

Turning to `COc1cc(N2C(=O)[C@@H]3C/C(=C\N(C)C)C(=O)N3C2N(C)C)cc(OC)c1OC` (stereo partly specified), the inhibition came out at 0%.

Turning to `O=C(NCCc1ccccc1)[C@@H]1CCC(=O)N1Cc1ccccc1`, the inhibition was 0%.

Turning to `COc1ccc(CNC(=O)[C@@H]2CCC(=O)N2)c(OC)c1`, the inhibition entry is “inactive”.

For `O=C(Nc1ccc(Cl)cc1Cl)[C@@H]1CCC(=O)N1c1ccccc1`, the inhibition is 0%.

For the compound `COC(=O)[C@@H]1CCC(=O)N1c1ccccc1`, the inhibition entry is “inactive”.

With `O=C1N[C@H](C(=O)O)CO1`, the inhibition result was “inactive”.

As to `CCCCCCNC(=O)[C@@H]1CCC(=O)N1`, the inhibition entry was “inactive”.

Turning to `COC(=O)[C@@H]1CCC(=O)N1c1ccoc1`, the inhibition entry was “inactive”.

As to `O=C(NCc1ccc(Cl)cc1Cl)[C@@H]1CCC(=O)N1Cc1ccc([N+](=O)[O-])cc1`, the inhibition amounted to 0%.

As for `O=C1CC[C@@H](C(=O)NCc2ccncc2)N1`, the inhibition entry is “inactive”.

Take `O=C(NCc1ccc(Cl)cc1Cl)[C@@H]1CCC(=O)N1c1ccncc1`: the inhibition turned out to be 0%.

On to `CN(C)C1N(Cc2ccc(Cl)cc2Cl)C(=O)[C@@H]2CC(=O)C(=O)N12` (stereo partly specified), for which the inhibition was found to be 0%.

On to `COC(=O)[C@@H]1CCC(=O)N1Cc1ccc(C)cc1`, for which the inhibition result was “inactive”.

Regarding `COc1ccc(NC(=O)[C@@H]2CCC(=O)N2)cc1`, the inhibition result was “inactive”.

`O=C(NCc1ccc(Cl)cc1Cl)[C@@H]1CCC(=O)N1c1cc(Cl)cc(Cl)c1`: the inhibition was 0%.

For `COC(=O)[C@@H]1CCC(=O)N1Cc1ccc([N+](=O)[O-])cc1`, the inhibition entry was “inactive”.

As for `COc1ccc(CNC(=O)[C@@H]2CCC(=O)N2)cc1`, the inhibition result is “inactive”.

In the case of `COC(=O)[C@@H]1CCC(=O)N1c1ccc(C#N)cc1`, the inhibition entry is “inactive”.

`O=C(NCc1ccc(Cl)cc1Cl)[C@@H]1CCC(=O)N1c1cccc2ncccc12`: the inhibition amounted to 0%.

As to `COC(=O)[C@@H]1CCC(=O)N1Cc1ccc(Br)cc1`, the inhibition entry is “inactive”.

For the compound `COC(=O)[C@@H]1CCC(=O)N1Cc1ccccc1`, the inhibition entry was “inactive”.

As for `O=C1CC[C@@H](C(=O)Nc2ccc(Cl)cc2Cl)N1`, the inhibition entry was “inactive”.

In the case of `COC(=O)[C@@H]1CCC(=O)N1c1ccccc1Cl`, the inhibition entry is “inactive”.

As to `COC(=O)[C@@H]1CCC(=O)N1c1ccc(Cl)cc1`, the inhibition result is “inactive”.

Turning to `O=C1CC[C@@H](C(=O)NC2CC3CCC2C3)N1` (stereo partly specified), the inhibition result was “inactive”.

For the compound `C[C@H](NC(=O)[C@@H]1CCC(=O)N1c1cccs1)c1ccc(Cl)cc1Cl`, the inhibition was determined as 0%.

On to `COc1ccccc1CNC(=O)[C@@H]1C/C(=C\N(C)C)C(=O)N1`, for which the inhibition amounted to 0%.

On to `COC(=O)[C@@H]1CCC(=O)N1c1cccs1`, for which the inhibition entry was “inactive”.

For the compound `CN(C)/C=C1\C[C@H]2C(=O)N(Cc3ccccc3)C(N(C)C)N2C1=O` (stereo partly specified), the inhibition came out at 0%.

On to `O=C1CC[C@@H](C(=O)NCc2cccc(C(F)(F)F)c2Cl)N1`, for which the inhibition entry is “inactive”.

For `COC(=O)[C@@H]1CCC(=O)N1C(c1ccccc1)c1ccccc1`, the inhibition entry is “inactive”.

For the compound `COC(=O)[C@@H]1CCC(=O)N1c1cccc2ncccc12`, the inhibition result is “inactive”.

As to `CN(C)/C=C1\C[C@@H](C(=O)NCc2ccc(Cl)cc2Cl)NC1=O`, the inhibition came out at 53%.

Take `O=C1CC[C@@H](C(=O)Nc2ccccc2)N1`: the inhibition result is “inactive”.

`COC(=O)[C@@H]1CCC(=O)N1c1ccncc1`: the inhibition result is “inactive”.

`O=C1CC[C@@H](C(=O)Nc2ccncc2)N1`: the inhibition entry is “inactive”.

With `O=C1CC[C@@H](C(=O)NCC2CCCCC2)N1`, the inhibition entry is “inactive”.

Take `COC(=O)[C@@H]1CCC(OC)=N1`: the inhibition result was “inactive”.

Regarding `COC(=O)[C@@H]1CCC(=O)N1c1cccc(C(F)(F)F)c1`, the inhibition result is “inactive”.

As for `COC(=O)[C@@H]1CCC(=O)N1[Si](C)(C)C`, the inhibition entry is “inactive”.

For `O=C(NCc1ccccc1)[C@@H]1CCC(=O)N1Cc1ccccc1`, the inhibition was determined as 0%.

Take `COC(=O)[C@@H]1CCC(=O)N1Cc1ccc(OC)cc1`: the inhibition result was “inactive”.

Take `NC(=O)[C@@H]1CCC(=O)N1`: the inhibition result was “inactive”.

For `O=C(NCc1ccc(Cl)cc1Cl)[C@@H]1C/C(=N\O)C(=O)N1c1cccs1`, the inhibition is 76%.

Consider `CN(C)/C=C1\CC[C@@H](C(=O)NCc2ccc(Cl)cc2Cl)NC1=O`, for which the inhibition stood at 6%.

Consider `COC(=O)[C@@H]1CCC(=O)N1C`, for which the inhibition result is “inactive”.

`C[C@@H](c1ccccc1)N1C(=O)[C@@H]2C/C(=C\N(C)C)C(=O)N2C1N(C)C` (stereo partly specified): the inhibition was 0%.
